# Measured values from different studies.
# Protocols differ between the studies behind these lines.
# ACE: Angiotensin-converting enzyme (ACE, Oryctolagus cuniculus, UniProt P12822)
# ALOX5: Polyunsaturated fatty acid 5-lipoxygenase (ALOX5, Homo sapiens, UniProt P09917)
# dxs: dxs (Pseudomonas aeruginosa, UniProt Q9KGU7)
Compound,target,effect on,mode,technique,setting,endpoint,value
CC(C)C[C@H](N)C(=O)N[C@@H](Cc1c[nH]c2ccccc12)C(=O)N[C@@H](CC(=O)O)C(=O)N1CCC[C@H]1C(=O)N1CCC[C@H]1C(=O)N[C@@H](CCC(=O)O)C(=O)NCC(=O)N[C@@H](C)C(=O)N1CCC[C@H]1C(=O)O,ACE,enzyme activity,inhibitor,,,IC50,207 µM
CCCCOc1cc(C(=O)NCCN(CC)CC)c2ccccc2n1,"PKD2L1 (Homo sapiens, UniProt Q9P0L9, F549I)",ion current,inhibitor,patch clamp,,IC50,76.2 µM
C=CCOc1ccc(C(=O)/C=C/c2cccc(F)c2)c(OS(C)(=O)=O)c1I,ALOX5,enzyme activity,inhibitor,,,IC50,34.6 µM
COc1ccc(CCCCC(=O)C(F)(F)C(F)(F)F)cc1,"Cytosolic phospholipase A2 (PLA2G4A, Homo sapiens, UniProt P47712)",enzyme activity,inhibitor,,,IC50,26.2 µM
N=C(N)NCCC[C@H](NC(=O)[C@H](Cc1ccccc1)NC(=O)[C@@H]1CCCN1C(=O)[C@H](CO)NC(=O)[C@@H]1CCCN1C(=O)[C@@H](N)Cc1ccccc1)C(=O)O,ACE,enzyme activity,inhibitor,,,IC50,81.3 µM
CCCCOP(=O)(O)C(C)=O,dxs,enzyme activity,inhibitor,,,Ki,1.84 µM
COC(=O)C1=CO[C@@H](O[C@@H]2O[C@H](CO)[C@@H](O)[C@H](O)[C@H]2O)[C@@H]2C(CO)=CC[C@H]12,"Cystathionine beta-synthase (CBS, Homo sapiens, UniProt P35520)",binding,,MST,,Kd,38.4 µM
CCN1CCN(Cc2ccc(Nc3ncc(F)c(-c4cc(F)c5nc6n(c5c4)[C@H](C)CCC6)n3)nc2)CC1,"Multidrug and toxin extrusion protein 2 (SLC47A2, Homo sapiens, UniProt Q86VL8)",enzyme activity,inhibitor,,,IC50,0.0654 µM
N[C@@H](Cc1c[nH]cn1)C(=O)N[C@@H](CC(=O)O)C(=O)N[C@@H](CS)C(=O)N[C@@H](Cc1ccccc1)C(=O)O,ACE,enzyme activity,inhibitor,,,IC50,4.5 µM
C=CCOc1ccc(C(=O)/C=C/c2ccc(OC)cc2)c(OS(C)(=O)=O)c1I,ALOX5,enzyme activity,inhibitor,,,IC50,38.3 µM
Cn1c(=O)n(CCCCN2CCC3(CC2)OCc2ccccc23)c2ccccc21,"Sodium-dependent serotonin transporter (Slc6a4, Rattus norvegicus, UniProt P31652)",ligand displacement,,radioligand,cell membranes,Ki,2.83 µM
CC(=O)P(=O)(O)OCCc1cn([C@H](Cc2ccccc2)C(=O)O)nn1,dxs,enzyme activity,inhibitor,,,Ki,2.6 µM
COc1cc2c(cc1OC)CN(CCc1ccc(NC(=O)c3cccc4c(=O)c5cccc(OC)c5[nH]c34)cc1)CC2,"Mu-type opioid receptor (OPRM1, Homo sapiens, UniProt P35372)",cell-free assay,,,,Ki,> 10 µM
